What all share (format): functional
Test [1] deals with Mus musculus. In words: Effective dose by mouse phenyl-p-benzoquinone writhing (PQW)assay after peroral administration; 0.16-0.57. As to conditions: po.
Test [2] deals with Rattus norvegicus. Kind of test: Effective dose determined against rat adjuvant arthritis after peroral administration. As to conditions: po. An outline of the steps:
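Male Lewis rats (130-150 g) given 0.1 mL Mycobacterium butyricum adjuvant (5 mg/mL in mineral oil) s.c. into the right hind paw; arthritis developed for 2 weeks. Groups of 10 matched for severity were dosed orally by gavage in PVA-acacia vehicle (10 mL/kg) for 7 days. Uninjected left paw volume was measured the day after the last dose. Percent decrease was calculated vs arthritic and nonarthritic controls. ED50 was read from a visually fitted semilog dose-response line.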

Test [3] deals with Mus musculus. Kind of test: Effective dose by mouse phenyl-p-benzoquinone writhing (PQW)assay after peroral administration; 14.9-77.8. As to conditions: po. A general note: In writhing tests, fewer writhes than in controls are read as antinociception.
Test [4] has as its system Mus musculus. Kind of test: Effective dose by mouse phenyl-p-benzoquinone writhing (PQW)assay after peroral administration; activity value ranges from (1.9-10.1). As to conditions: po. An outline of the steps: (§1)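 Fasted (17-21 h) female white mice, 5-20 per double-blind test, dosed orally with compound suspended in 1% methylcellulose. 0.20 mL aqueous 0.01% phenyl-p-benzoquinone given i.p. 6 min before a 10-min observation for stretching/writhing. ED50 (dose protecting 50% of mice) calculated by the moving-average method.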

Test [5] relates to Mus musculus. In words: Effective dose by mouse phenyl-p-benzoquinone writhing (PQW)assay after peroral administration; activity value ranges from (16.2-99). As to conditions: po. Summed up: as §1
Test [6] concerns Mus musculus. Kind of test: Effective dose by mouse phenyl-p-benzoquinone writhing (PQW)assay after peroral administration; activity value ranges from (2.7-11.8). As to conditions: po. An outline of the steps: as §1
Test [7] concerns Mus musculus. Kind of test: Effective dose by mouse phenyl-p-benzoquinone writhing (PQW)assay after peroral administration; activity value ranges from (20.2-79.4). As to conditions: po. An outline of the steps:
as §1

For test [8], the system named is Mus musculus. Kind of test: Effective dose by mouse phenyl-p-benzoquinone writhing (PQW)assay after peroral administration; activity value ranges from (7.7-33.2). As to conditions: po. Summed up: as §1
Test [9] has as its system Mus musculus. Kind of test: Effective dose by mouse phenyl-p-benzoquinone writhing (PQW)assay after peroral administration; 6.5-42.8. As to conditions: po.
In test [10] the test system is Mus musculus. In words: Effective dose by mouse phenyl-p-benzoquinone writhing (PQW)assay after peroral administration; activity value ranges from (38.0-118.0). As to conditions: po. Summed up: as §1
Test [11] deals with Rattus norvegicus. Kind of test: Decrease in paw volume by the effect of compound at a dose of 1 mg/kg. An outline of the steps:
(§2)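 Male Lewis rats (130-150 g) got 0.1 mL adjuvant (heat-killed Mycobacterium butyricum, 5 mg/mL in mineral oil) subplantar in the right hind paw and were left 2 weeks. Groups of 10 matched for severity were dosed orally by gavage (PVA-acacia vehicle, 10 mL/kg) for 7 days. Uninjected left hind paw volume was read the next day. % decrease = (arthritic control − treated)/(arthritic − nonarthritic control) × 100; Student's t-test.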

In test [12] the test system is Mus musculus. Kind of test: Effective dose by mouse phenyl-p-benzoquinone writhing (PQW)assay after peroral administration; activity value ranges from (25.5-94.1). As to conditions: po. Summed up: as §1
Test [13] relates to Mus musculus. Kind of test: Effective dose by mouse phenyl-p-benzoquinone writhing (PQW)assay after peroral administration; activity value ranges from (2.8-10.9). As to conditions: po. Summed up: as §1
The subject of test [14] is Mus musculus. In words: Effective dose by mouse phenyl-p-benzoquinone writhing (PQW)assay after peroral administration; 20.6-296.0. As to conditions: po.
In test [15] the test system is Mus musculus. In words: Effective dose by mouse phenyl-p-benzoquinone writhing (PQW)assay after peroral administration; 51.5-243. As to conditions: po.
For test [16], the system named is Mus musculus. Kind of test: Effective dose by mouse phenyl-p-benzoquinone writhing (PQW)assay after peroral administration; activity value ranges from (49.8-84.8). As to conditions: po. Summed up: as §1
In test [17] the test system is Rattus norvegicus. In words: Decrease in paw volume by the effect of compound at a dose of 10 mg/kg. An outline of the steps: as §2
Test [18] concerns Mus musculus. In words: Effective dose determined by mouse phenyl-p-benzoquinone writhing (PQW) assay after peroral administration. As to conditions: po. An outline of the steps: as §1
For test [19], the system named is Mus musculus. In words: Effective dose by mouse phenyl-p-benzoquinone writhing (PQW)assay after peroral administration; 26.7-130. As to conditions: po.
The subject of test [20] is Mus musculus. In words: Effective dose by mouse phenyl-p-benzoquinone writhing (PQW)assay after peroral administration; activity value ranges from (15.7 - 101.9). As to conditions: po. An outline of the steps:
as §1

For test [21], the system named is Mus musculus. Kind of test: Effective dose by mouse phenyl-p-benzoquinone writhing (PQW)assay after peroral administration; activity value ranges from (0.9-4.5). As to conditions: po.
Test [22] concerns Mus musculus. Kind of test: Effective dose by mouse phenyl-p-benzoquinone writhing (PQW)assay after peroral administration; activity value ranges from (10.2-45.9). As to conditions: po. An outline of the steps:
as §1

Test [23] concerns Mus musculus. Kind of test: Effective dose by mouse phenyl-p-benzoquinone writhing (PQW)assay after peroral administration; activity value ranges from (5.9 - 17.1). As to conditions: po. Summed up: as §1
For test [24], the system named is Mus musculus. In words: Effective dose by mouse phenyl-p-benzoquinone writhing (PQW)assay after peroral administration; activity value ranges from (3.1 - 39.5). As to conditions: po. Summed up:
as §1

The test system of test [25] is Mus musculus. Kind of test: Effective dose by mouse phenyl-p-benzoquinone writhing (PQW)assay after peroral administration; 16.7-121.5. As to conditions: po.
For test [26], the system named is Mus musculus. Kind of test: Effective dose by mouse phenyl-p-benzoquinone writhing (PQW)assay after peroral administration; 30.9-197.0. As to conditions: po.
Test [27] concerns Mus musculus. In words: Effective dose by mouse phenyl-p-benzoquinone writhing (PQW)assay after peroral administration; activity value ranges from (0.23-1.22). As to conditions: po.
The subject of test [28] is Mus musculus. Kind of test: Effective dose by mouse phenyl-p-benzoquinone writhing (PQW)assay after peroral administration; activity value ranges from (7.5-51.9). As to conditions: po. Summed up:
as §1

Test [29] concerns Mus musculus. Kind of test: Effective dose against mouse phenyl-p-benzoquinone writhing (PQW)assay, peroral administration; activity value ranges from (21.9-110). As to conditions: po.
Test [30] concerns Rattus norvegicus. In words: Decrease in paw volume was evaluated at dose 150 mg/kg. Summed up: as §2
In test [31] the test system is Mus musculus. Kind of test: Effective dose by mouse phenyl-p-benzoquinone writhing (PQW)assay after peroral administration; 27.2-42.9. As to conditions: po.

Take `COc1ccc(-c2nc(S(=O)(=O)C(F)(F)C(F)Br)[nH]c2-c2ccc(OC)cc2)cc1` (configuration not stated): in [1], the median effective dose (ED50) worked out at 0.3 mg/kg.
Consider `C=CSc1nc(-c2ccc(OC)cc2)c(-c2ccc(OC)cc2)[nH]1`, for which the median effective dose (ED50) in test [2] is 12 mg/kg; in test [3], 34 mg/kg.
In [4], `O=S(=O)(c1nc(-c2ccccc2Cl)c(-c2ccccc2Cl)[nH]1)C(F)(F)C(F)F` showed a median effective dose (ED50) of 4.4 mg/kg.
`CCC[S+]([O-])c1nc(-c2ccc(OC)cc2)c(-c2ccc(OC)cc2)[nH]1` (configuration not stated): the median effective dose (ED50) stood at 40 mg/kg in [5] and 15 mg/kg in test [2].
As for `O=S(=O)(c1nc(-c2ccccc2)c(-c2ccccc2)[nH]1)C(F)(F)CF`, the ED50 in test [6] was 5.6 mg/kg; in test [2], 0.14 mg/kg.
`COc1ccccc1-c1nc(S(=O)(=O)C(F)(F)C(F)F)[nH]c1-c1ccccc1OC`: the ED50 in test [2] was > 9 mg/kg; in [7], 40 mg/kg.
As to `O=S(=O)(c1nc(-c2ccc(Cl)c(Cl)c2)c(-c2ccccc2)[nH]1)C(F)(F)F`, the median effective dose (ED50) in [8] worked out at 16 mg/kg; in test [2], 0.35 mg/kg.
Consider `COc1ccc(-c2nc(S(=O)(=O)C(F)(F)C(F)I)[nH]c2-c2ccc(OC)cc2)cc1` (configuration not stated), for which the ED50 stood at 16.7 mg/kg in test [9] and 5 mg/kg in [2].
As to `COc1cccc(-c2nc(S(=O)(=O)C(F)(F)C(F)F)[nH]c2-c2cccc(OC)c2)c1`, in [10], the median effective dose (ED50) was 67 mg/kg.
As to `Cc1ccc(-c2[nH]c(S(=O)(=O)C(F)(F)C(F)F)nc2-c2cccc(Cl)c2)cc1`, the Decrease in test [11] stood at 36%. In [12], this compound showed a median effective dose (ED50) of 49 mg/kg.
`Cc1ccc(-c2[nH]c(S(=O)(=O)C(F)(F)C(F)F)nc2-c2ccccc2)cc1`: the ED50 in test [2] was 0.8 mg/kg; in test [13], 5.5 mg/kg.
In the case of `FC(F)Sc1nc(-c2ccc(Cl)cc2)c(-c2ccc(Cl)cc2)[nH]1`, the 50% effective dose (ED50) in test [14] was found to be 78 mg/kg.
Regarding `COc1ccc(-c2nc(SC(F)F)[nH]c2-c2ccc(OC)cc2)cc1`, in test [15], the 50% effect level (ED50) was put at a dose of 112 mg/kg.
For `CCCCC1C(=O)N(c2ccccc2)N(c2ccccc2)C1=O` [PHENYLBUTAZONE], in [16], the ED50 worked out at 65 mg/kg.
Consider `CS(=O)(=O)c1nc(-c2cccc(Cl)c2)c(-c2ccccc2)[nH]1`, for which, in test [17], the Decrease is reported as 55%. In test [18], the 50% effective dose (ED50) is > 130 mg/kg.
For `COc1ccc(-c2nc(SC(F)(F)C(F)Br)[nH]c2-c2ccc(OC)cc2)cc1` (configuration not stated), the ED50 came out at 59 mg/kg in [19] and 10 mg/kg in test [2].
Regarding `CCCS(=O)(=O)c1nc(-c2ccc(OC)cc2)c(-c2ccc(OC)cc2)[nH]1`, the ED50 was 40 mg/kg in test [20] and 9.5 mg/kg in [2].
On to `O=S(=O)(c1nc(-c2cccc(F)c2)c(-c2ccccc2)[nH]1)C(F)(F)C(F)F`, for which the ED50 in [21] worked out at 2 mg/kg.
As for `O=[N+]([O-])c1ccc(-c2[nH]c(S(=O)(=O)C(F)(F)C(F)F)nc2-c2ccc(F)cc2)cc1`, the results for the median effective dose (ED50) in test [22] and in test [2] were 21.6 mg/kg and 0.37 mg/kg, respectively.
Regarding `O=S(=O)(CC(F)(F)F)c1nc(-c2ccc(Cl)cc2)c(-c2ccc(Cl)cc2)[nH]1`, the ED50 in [2] and in test [23] was 10 mg/kg throughout.
Turning to `[O-][S+](c1nc(-c2ccc(Cl)cc2)c(-c2ccc(Cl)cc2)[nH]1)C(F)(F)C(F)F` (configuration not stated), the results for the ED50 in test [2] and in [24] were 0.22 mg/kg and 11 mg/kg, respectively.
Regarding `COc1ccc(-c2nc(SC(F)(F)C(F)F)[nH]c2-c2ccc(OC)cc2)cc1`, the ED50 in test [25] was 45 mg/kg; in test [2], 4.5 mg/kg.
Consider `COc1ccc(-c2[nH]c(SC(F)(F)F)nc2-c2ccc(F)cc2)cc1`, for which, in [26], the ED50 is 78 mg/kg.
`COc1ccc(-c2nc(S(=O)(=O)C(F)(F)CF)[nH]c2-c2ccc(OC)cc2)cc1` came in with an ED50 in test [27] of 0.53 mg/kg.
In the case of `O=S(=O)(c1nc(-c2cccc(Cl)c2)c(-c2ccccc2)[nH]1)C(F)(F)C(F)F`, the median effective dose (ED50) was 19.8 mg/kg in test [28] and 0.04 mg/kg in test [2].
Turning to `C[S+]([O-])c1nc(-c2ccc(Cl)cc2)c(-c2ccc(Cl)cc2)[nH]1` (configuration not stated), the ED50 in test [2] is 2.5 mg/kg; in test [29] it was 49 mg/kg.
On to `FC(F)(F)CSc1nc(-c2ccccc2)c(-c2ccccc2)[nH]1`, for which the ED50 in test [18] is > 130 mg/kg. The same compound yielded a Decrease in test [30] of 54%.
Regarding `O=S(=O)(c1nc(-c2ccccc2)c(-c2ccccc2)[nH]1)C(F)(F)C(Cl)Cl`, the ED50 amounted to 34.2 mg/kg in test [31] and 1.7 mg/kg in [2].

Broadly, the ED50 is the dose at which the effect has come halfway, by size or by number of responders.

The values are drawn from ChEMBL document CHEMBL1123026, “Preparation and antiarthritic and analgesic activity of 4,5-diaryl-2-(substituted thio)-1H-imidazoles and their sulfoxides and sulfones” (1985).
